Values belong to the compound of their own block, whether it stands above or below them. Calls of active or inactive are those of the source. The calls are words filed in the database; no cut-off is given here.
How the values were obtained:
Mus musculus [1] = experiment: In vivo inhibition of ASBT in C57BL/6J mouse assessed as increase in fecal bile acid excretion measured for 24 hrs; format: functional; details: Feces
[2] = Apparent permeability in MDCK cells expressing MDR1 at 3 uM after 60 mins by LC-MS/MS analysis; format: ADME, cell-based, Canis lupus familiaris; details: dog
Mus musculus [3] = experiment: In vivo inhibition of ASBT in C57BL/6J mouse assessed as increase in fecal bile acid excretion measured for 24 hrs relative to 264W94; format: functional, Feces; design: concentration or dose not given beside the values
[4] = target: T1, Ileal sodium/bile acid cotransporter (Rattus norvegicus, UniProt Q62633); experiment: Inhibition of rat ASBT expressed in HEK293 cells assessed as inhibition of [3H]-taurocholate uptake after 90 mins by scintillation counting analysis; format: cell-based
T1 sequence (Q62633 whole entry): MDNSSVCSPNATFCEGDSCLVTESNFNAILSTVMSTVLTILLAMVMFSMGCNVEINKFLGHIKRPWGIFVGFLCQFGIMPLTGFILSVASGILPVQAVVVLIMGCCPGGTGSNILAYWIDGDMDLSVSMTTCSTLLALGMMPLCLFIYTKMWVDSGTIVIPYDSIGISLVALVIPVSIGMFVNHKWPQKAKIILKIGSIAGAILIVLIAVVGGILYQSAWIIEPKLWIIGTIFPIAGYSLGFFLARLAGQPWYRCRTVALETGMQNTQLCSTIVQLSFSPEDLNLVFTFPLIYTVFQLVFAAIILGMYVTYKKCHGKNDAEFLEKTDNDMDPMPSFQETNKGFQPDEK

[5] = Drug recovery in Sprague-Dawley rat feces at 10 mg/kg, po; format: ADME, organism-based; design: dose 10 mg/kg, route oral; details: read-out: Drug recovery
[6] = target: T2, Ileal sodium/bile acid cotransporter (Mus musculus, UniProt P70172); experiment: Inhibition of mouse ASBT expressed in HEK293 cells assessed as inhibition of [3H]-taurocholate uptake after 90 mins by scintillation counting analysis; format: cell-based
T2 sequence (P70172 whole entry): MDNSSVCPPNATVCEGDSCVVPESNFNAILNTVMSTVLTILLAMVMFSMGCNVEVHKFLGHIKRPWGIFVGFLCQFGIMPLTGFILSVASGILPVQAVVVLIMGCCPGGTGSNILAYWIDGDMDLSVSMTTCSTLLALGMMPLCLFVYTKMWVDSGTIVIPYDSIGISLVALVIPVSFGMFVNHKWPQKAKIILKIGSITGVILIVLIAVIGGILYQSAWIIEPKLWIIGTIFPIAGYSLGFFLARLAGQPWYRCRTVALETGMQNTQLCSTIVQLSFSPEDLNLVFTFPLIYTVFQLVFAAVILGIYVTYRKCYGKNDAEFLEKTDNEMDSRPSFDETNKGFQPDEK

[7] = Half life in Sprague-Dawley rat intestine at 10 mg/kg, po; format: ADME, organism-based; design: dose 10 mg/kg, route oral
[8] = Cmax in Sprague-Dawley rat portal vein blood at 10 mg/kg, po; format: ADME, organism-based; design: dose 10 mg/kg, route oral
Summary of the method: (§1)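 Fed male SD rats given a single oral gavage dose of 10 mg/kg. Maximum parent drug concentration measured in portal vein blood and in systemic blood.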

[9] = target: T3, Ileal sodium/bile acid cotransporter (Homo sapiens, UniProt Q12908); experiment: Inhibition of human ASBT expressed in HEK293 cells assessed as inhibition of [3H]-taurocholate uptake after 90 mins by scintillation counting analysis; format: cell-based
T3 sequence (Q12908 whole entry): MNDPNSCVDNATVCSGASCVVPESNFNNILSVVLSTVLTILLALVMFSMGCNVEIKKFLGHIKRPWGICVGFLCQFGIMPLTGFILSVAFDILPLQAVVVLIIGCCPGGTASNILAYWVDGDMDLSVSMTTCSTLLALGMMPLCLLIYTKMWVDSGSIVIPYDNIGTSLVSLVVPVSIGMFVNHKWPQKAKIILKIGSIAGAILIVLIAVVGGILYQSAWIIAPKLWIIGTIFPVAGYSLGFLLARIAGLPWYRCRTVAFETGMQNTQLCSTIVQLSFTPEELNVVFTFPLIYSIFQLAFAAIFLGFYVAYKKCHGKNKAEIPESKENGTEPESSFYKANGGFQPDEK

[10] = Cmax in Sprague-Dawley rat systemic blood at 10 mg/kg, po; format: ADME, organism-based; design: dose 10 mg/kg, route oral; summary of the method: as §1
[11] = Thermal stability of the compound; format: physicochemical
Rattus norvegicus [12] = experiment: Antidiabetic activity in Zucker diabetic fatty rat assessed as reduction in blood HbA1c level at 0.05 to 10 mg/kg, po bid for 2 weeks measured on day 14 relative to vehicle-treated control; format: functional; design: scale not given: the % may be the effect or the level left; details: dose mg/kg 0.05-10
Summary of the method: (§2)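 Male ZDF rats, 8 weeks old, dosed orally twice daily for 14 days in two separate studies. Day-14 tail-vein blood sampled for HbA1c and for plasma glucose (nonfasted), insulin and total GLP-1. Compared with vehicle-treated animals, significance at p < 0.05.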

[13] = Aqueous solubility of the compound; format: physicochemical; details: buffer
Rattus norvegicus [14] = experiment: Antidiabetic activity in Zucker diabetic fatty rat assessed as reduction in non-fasted plasma glucose level at 0.05 to 10 mg/kg, po bid for 2 weeks measured on day 14 relative to vehicle-treated control; format: functional; design: scale not given: the % may be the effect or the level left; details: dose mg/kg 0.05-10; summary of the method: as §2
Rattus norvegicus [15] = experiment: Antidiabetic activity in Zucker diabetic fatty rat assessed as increase in plasma insulin level at 0.05 to 10 mg/kg, po bid for 2 weeks measured on day 14 relative to vehicle-treated control; format: functional, organism-based; summary of the method: as §2
Rattus norvegicus [16] = experiment: Antidiabetic activity in Zucker diabetic fatty rat assessed as increase in total GLP-1 level at 0.05 to 10 mg/kg, po bid for 2 weeks measured on day 14 relative to vehicle-treated control; format: functional, organism-based; summary of the method: as §2
Rattus norvegicus [17] = experiment: Antidiabetic activity in Zucker diabetic fatty rat assessed as increase in fecal bile acid excretion at 0.05 to 10 mg/kg, po bid for 2 weeks measured for 24 hrs post last dose relative to vehicle-treated control; format: functional, Feces; details: dose mg/kg 0.05-10
Rattus norvegicus [18] = experiment: Antidiabetic activity in Zucker diabetic fatty rat assessed as increase in plasma insulin level at 0.001 to 10 mg/kg, po bid for 2 weeks measured on day 14 relative to vehicle-treated control; format: functional, organism-based; summary of the method: as §2
Rattus norvegicus [19] = experiment: Antidiabetic activity in Zucker diabetic fatty rat assessed as reduction in blood HbA1c level at 0.001 to 10 mg/kg, po bid for 2 weeks measured on day 14 relative to vehicle-treated control; format: functional; design: scale not given: the % may be the effect or the level left; details: dose mg/kg 0.001-10; summary of the method: as §2
Rattus norvegicus [20] = experiment: Antidiabetic activity in Zucker diabetic fatty rat assessed as reduction in non-fasted plasma glucose level at 0.001 to 10 mg/kg, po bid for 2 weeks measured on day 14 relative to vehicle-treated control; format: functional; design: scale not given: the % may be the effect or the level left; details: dose mg/kg 0.001-10; summary of the method: as §2
Rattus norvegicus [21] = experiment: Antidiabetic activity in Zucker diabetic fatty rat assessed as increase in total GLP-1 level at 0.001 to 10 mg/kg, po bid for 2 weeks measured on day 14 relative to vehicle-treated control; format: functional, organism-based; summary of the method: as §2
[22] = Aqueous solubility of the compound at pH 7.4; format: physicochemical; details: buffer
Cynomolgus monkey = experiment: Cmax in cynomolgous monkey systemic blood at 3 mg/kg, po; format: ADME, organism-based, Macaca fascicularis; design: dose 3 mg/kg, route oral; details: in vivo, BLD = below limit of detection
Summary of the method: (§3)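 Solution dosed orally to fed SD rats (10 mg/kg), male beagle dogs (10 mg/kg) or cynomolgous monkeys (3 mg/kg). Parent compound measured in systemic circulation; rat lower limit of quantitation 1 ng/mL.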

[23] = Cmax in beagle dog systemic blood at 10 mg/kg, po; format: ADME, organism-based, Canis lupus familiaris; design: dose 10 mg/kg, route oral; summary of the method: as §3
Rattus norvegicus [24] = experiment: Antidiabetic activity in portal vein cannulated lean Sprague-Dawley rat assessed as increase in portal vein total GLP-1 level at 10 mg/kg, po measured after 3 to 8 hrs; format: functional, organism-based; design: dose 10 mg/kg
Rattus norvegicus [25] = experiment: Antidiabetic activity in portal vein cannulated lean Sprague-Dawley rat assessed as increase in portal vein PYY level at 10 mg/kg, po measured after 3 to 8 hrs; format: functional, organism-based; design: dose 10 mg/kg
Rattus norvegicus [26] = experiment: Antidiabetic activity in portal vein cannulated lean Sprague-Dawley rat assessed as effect on portal vein GIP level at 10 mg/kg, po measured after 3 to 8 hrs relative to vehicle-treated control; format: functional, organism-based; design: dose 10 mg/kg
[27] = Stability of the compound by glutathione trapping assay; format: physicochemical
Rattus norvegicus [28] = experiment: In vivo inhibition of ASBT in portal vein cannulated lean Sprague-Dawley rat assessed as decrease in portal vein bile acid level at 10 mg/kg, po measured after 1 to 2 hrs relative to vehicle-treated control; format: functional, organism-based; design: dose 10 mg/kg
Intestine = experiment: Metabolic stability in Sprague-Dawley rat intestine assessed as formation of (7R,9R)-7-Butyl-7-ethyl-2-methoxy-5,5-dioxo-9-phenyl-6,7,8,9-tetrahydro-5H-5lambda(6)-thia-8-aza-benzocyclohepten-3-ol at 10 mg/kg, po after 2 to 24 hrs; format: ADME, organism-based; design: dose 10 mg/kg, route oral; details: in vivo

Structure (SMILES): CCCC[C@]1(CC)CS(=O)(=O)c2cc(CNCC(=O)O)c(OC)cc2[C@@H](c2ccccc2)N1
IC50 [9]: 4 nM
ED50 (Mus musculus [1]): 0.017 mg/kg
Cmax [10]: 1 ng/mL
Papp at 1 h, 3 µM [2]: 2.7 ×10⁻⁶ cm/s
Stability [11]: Unstable
Activity (Rattus norvegicus [12]): 1.3%
solubility [13]: ≥ 200 µg/mL
Efficacy (Mus musculus [3]): 98%
IC50 [4]: 0.2 nM
dose excreted [5]: 92%
Activity (Rattus norvegicus [14]): >50%
IC50 [6]: 0.3 nM
half-life [7]: > 12 h
Activity (Rattus norvegicus [15]): Active
Activity (Rattus norvegicus [16]): Active
fold change (FC) (Rattus norvegicus [17]): 7
Cmax [8]: 27 ng/mL

Structure (SMILES): CCCC[C@]1(CC)CS(=O)(=O)c2cc(CP(=O)(O)O)c(OC)cc2[C@@H](c2ccccc2)N1
ED50 (Mus musculus [1]): 0.12 mg/kg
Activity (Rattus norvegicus [24]): Active
Cmax [10]: 3 ng/mL
Activity (Rattus norvegicus [25]): Active
Papp at 1 h, 3 µM [2]: 0.7 ×10⁻⁶ cm/s
Activity (Rattus norvegicus [12]): 1.3%
solubility [13]: ≥ 200 µg/mL
Efficacy (Mus musculus [3]): 92%
Activity (Rattus norvegicus [26]): inactive
IC50 [4]: 0.9 nM
dose excreted [5]: 87%
Activity (Rattus norvegicus [14]): >50%
Stability [27]: Unstable
IC50 [6]: 0.5 nM
half-life [7]: > 12 h
Activity (Rattus norvegicus [15]): Active
Activity (Rattus norvegicus [16]): Active
fold change (FC) (Rattus norvegicus [17]): 7
Cmax [8]: 14 ng/mL
inhibition (Rattus norvegicus [28]): Active

Structure (SMILES): CCCC[C@]1(CC)CS(=O)(=O)c2cc(OC)c(OC)cc2[C@@H](c2ccccc2)N1
IC50 [9]: 180 nM
ED50 (Mus musculus [1]): 0.13 mg/kg
Cmax [10]: 19 ng/mL
Papp at 1 h, 3 µM [2]: 10.7 ×10⁻⁶ cm/s
Efficacy (Mus musculus [3]): 100%
IC50 [4]: 22 nM
dose excreted [5]: 3%
IC50 [6]: 3 nM
Cmax [8]: 100 ng/mL
Stability (Intestine): Unstable

The next lines start with results.

Papp at 1 h, 3 µM [2]: 1 ×10⁻⁶ cm/s
IC50 [4]: 2.3 nM
dose excreted [5]: 100%
IC50 [6]: 0.9 nM
half-life [7]: > 12 h
Cmax [8]: 7 ng/mL
Structure (SMILES): CCCC[C@]1(CC)CS(=O)(=O)c2cc(CNCCS(=O)(=O)O)c(OC)cc2[C@@H](c2ccccc2)N1
ED50 (Mus musculus [1]): 2.7 mg/kg
Efficacy (Mus musculus [3]): 73%

IC50 [9]: 42 nM
Papp at 1 h, 3 µM [2]: 0.7 ×10⁻⁶ cm/s
Stability [11]: Stable
solubility [13]: ≥ 200 µg/mL
solubility [22]: > 7000 µg/mL
IC50 [4]: 1.9 nM
dose excreted [5]: 98%
IC50 [6]: 2.1 nM
half-life [7]: > 12 h
Cmax (Cynomolgus monkey): BLD
Cmax [23]: 6 ng/mL
Cmax [8]: 4 ng/mL
Structure (SMILES): CCCC[C@]1(CC)CS(=O)(=O)c2cc(CNC(CC(=O)O)CC(=O)O)c(OC)cc2[C@@H](c2ccccc2)N1 [LINERIXIBAT]
Activity (Rattus norvegicus [18]): Active
Activity (Rattus norvegicus [19]): 1.3%
Activity (Rattus norvegicus [20]): >50%
ED50 (Mus musculus [1]): 0.022 mg/kg
Activity (Rattus norvegicus [21]): Active
Efficacy (Mus musculus [3]): 94%
fold change (FC) (Rattus norvegicus [17]): 7

Reference: ChEMBL document CHEMBL2385035 (J Med Chem, 2013)
